Measurements taken from paper PMC10521327 (Journal of the American Chemical Society, 2023).
Where two headings read alike, the source gives them in different places. Blank lines part the entries; values can stand above or below the compound they belong to.

Columns and labels:
[1] = tested on: A2780 (Ovary); assay: Resazurin antiproliferative assay, 72 h; format: cell-based; settings: read-out: IC50 A2780 (Ovary)
Outline: (§1)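 Cells were incubated with test compound for 72 h. Viability was read by the fluorescence-based resazurin assay (reduction to resorufin), chosen because formazan absorbance (400–800 nm) interferes with colorimetric probes. IC50 values were derived for each line. The panel was cancer lines plus MRC-5 normal lung fibroblasts.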

[2] = tested on: MDA-MB-231 (Breast); assay: Resazurin antiproliferative assay, 72 h; format: cell-based; settings: read-out: IC50 MDA-MB-231 (Breast)
Outline: as §1

[3] = tested on: Caco-2 (Colon); assay: Resazurin antiproliferative assay, 72 h; format: cell-based; settings: read-out: IC50 Caco-2 (Colon)
Outline: as §1

[4] = tested on: A549 (Lung); assay: Resazurin antiproliferative assay, 72 h; format: cell-based; settings: read-out: IC50 A549 (Lung)
Outline: as §1

[5] = tested on: MRC-5 (Normal lung); assay: Resazurin antiproliferative assay, 72 h; format: cell-based; settings: read-out: IC50 MRC-5 (Normal lung), mean ± SDM, n=3
Outline: as §1

[6] = tested on: tested cancer cell lines (A2780, MDA-MB-231, Caco-2, A549); assay: Resazurin antiproliferative assay, summary over the cancer cell panel; format: cell-based; settings: 72 h, read-out: IC50 range in the tested cancer cell lines
Outline: as §1

[7] = In vitro calcein competition for Fe; settings: 50 mM HEPES buffer pH 7.4 and MeOH 3:1 v/v
Outline: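 Cell-free competition: calcein was quenched with Fe(II) (1.0 equiv) in 50 mM HEPES pH 7.4/MeOH (3:1 v/v). Test compound was then added, and recovery of calcein fluorescence was taken as displacement of iron from the probe.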

[8] = tested on: A2780 ovarian cancer cells; assay: Cell cycle distribution by flow cytometry; format: cell-based; settings: A2780, 40 μM, 24 h
Outline: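 A2780 cells were treated with test compound at 40 μM for 24 h, then analysed by flow cytometry for cell-cycle phase distribution. Triplicate experiments; mean ± standard deviation; t-tests against DMSO vehicle only.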

[9] = tested on: A2780 ovarian cancer cells; assay: Apoptotic cell death by flow cytometry; format: cell-based; settings: A2780, 40 μM, 48 h
Outline: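 A2780 ovarian cancer cells were exposed to test compound (40 μM) for 48 h. Flow cytometry then scored the fractions of cells in early and late apoptosis. Runs were in triplicate, reported as mean ± standard deviation, with t-tests against DMSO vehicle.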

[10] = tested on: A2780 ovarian cancer cells; assay: Intracellular calcein assay; format: cell-based; settings: A2780, 40 μM, 24 h
Outline: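 Calcein-AM delivered calcein to the cytosol, where it is partly quenched by labile iron. Cells were incubated with test compound (40 μM), and the rise in calcein fluorescence was measured against DMSO vehicle. A2780 cells were sampled after 1, 3 and 24 h. Triplicate; mean ± standard deviation; t-tests.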

[11] = tested on: MRC-5 normal lung fibroblasts; assay: Intracellular calcein assay; format: cell-based; settings: MRC-5, 40 μM, 24 h
[12] = tested on: transferrin receptor 1 (TfR1); assay: Western blot of TfR1 expression in A2780 cells; format: cell-based; settings: A2780, 40 μM, 24 h
Outline: (§2)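 Cells were treated with test compound for 24 h; A2780 cells were treated at 40 μM. Lysates were analysed by Western blot for TfR1 and ferritin heavy chain, with β-actin as loading control. n=4; t-tests against DMSO vehicle. Ferric ammonium citrate supplementation served as an iron-replete comparison in A2780.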

[13] = tested on: ferritin heavy chain (ferritin H); assay: Western blot of ferritin H expression in A2780 cells; format: cell-based; settings: A2780, 40 μM, 24 h
Outline: as §2

[14] = tested on: transferrin receptor 1 (TfR1); assay: Western blot of TfR1 expression in MRC-5 cells; format: cell-based; settings: MRC-5, 24 h
Outline: as §2

[15] = tested on: ferritin heavy chain (ferritin H); assay: Western blot of ferritin H expression in MRC-5 cells; format: cell-based; settings: MRC-5, 24 h
Outline: as §2

[16] = tested on: A2780 cells; format: cell-based; settings: A2780, 40 μM, 48 h, FAC (50 μM) or holo-Tf (50 μM)
[17] = Distribution coefficient by shake-flask method; format: physicochemical; settings: octanol and PBS (pH 7.4), HPLC
[18] = Stability / reduction kinetics in fetal bovine serum by HPLC; format: in vitro ADME
[19] = resazurin assay, 72 h, mean ± SDM, n=3

- IC50 ([1]; Homo sapiens, A2780, 72 h): 15 ± 1 µM
- IC50 ([2]; Homo sapiens, MDA-MB-231, 72 h): 17 ± 1 µM
- IC50 ([3]; Homo sapiens, Caco-2, 72 h): 67 ± 2 µM
- IC50 ([4]; Homo sapiens, A549, 72 h): 21 ± 3 µM
- IC50 [6]: 15 to 67 µM
- Restoration of calcein fluorescence (displacement of Fe(II) from calcein) [7]: fully restore its initial fluorescence
Compound: O=C(O)c1ccc(-n2nc(-c3ccccc3O)nc2-c2ccccc2O)cc1 [DFX, deferasirox]
- IC50 [5]: 220 ± 20 µM
- Effect on cell cycle distribution [8]: S-phase arrest
- Cells in late apoptosis [9]: 42%
- Increase of calcein fluorescence [10]: ~ 54%
- Increase of calcein fluorescence [11]: ~ 34%
- TfR1 expression level [12]: increase of TfR1 expression
- Ferritin H expression level [13]: degradation of ferritin
- TfR1 expression level [14]: maintained similar effects, albeit less pronounced
- Ferritin H expression level [15]: maintained similar effects, albeit less pronounced
- Effect of iron supplementation on cytotoxicity [16]: could be rescued by iron supplementation

- Log Do/pH7.4 [17]: 0.1
- Half-life t1/2 in serum [18]: > 24 h
- Stability (serum, 24 h), remaining ([18]; 24 h): 58%
- IC50 [1, 19]: 45 ± 9 µM
- IC50 [2, 19]: 48 ± 7 µM
- IC50 [3, 19]: 92 ± 7 µM
- IC50 [4, 19]: 44 ± 9 µM
Compound: Cc1nc(-[n+]2nc(-c3ccccc3)nn2-c2ccccc2)sc1C.[Br-] [MTT]
- IC50 [5]: 32 ± 5 µM

- Restoration of calcein fluorescence (displacement of Fe(II) from calcein) [7]: fail to displace calcein-bound iron(II)
Compound: O=C(O)CC(O)(CC(=O)O)C(=O)O [citric acid]

Compound: ferric ammonium citrate [FAC]
- TfR1 expression level [12]: decrease of TfR1
- Ferritin H expression level [13]: increase of ferritin H levels
- TfR1 expression level [14]: maintained similar effects, albeit less pronounced
- Ferritin H expression level [15]: maintained similar effects, albeit less pronounced
